{
  "source": "ChEMBL document CHEMBL4732170",
  "about": "“Discovery of Small-Molecule Antagonists of the PWWP Domain of NSD2” (J Med Chem, 2021)",
  "key": {"[1]": {"target": "DNA (cytosine-5)-methyltransferase 3B (Homo sapiens) (UniProt Q9UBC3)", "assay": "Binding affinity to DNMT3b PWWP domain (unknown origin) assessed as aggregation temperature at 400 uM by heating at 25 to 85 degC by differential static light scattering method"}, "[2]": {"target": "T1, Histone-lysine N-methyltransferase NSD2 (Homo sapiens) (UniProt O96028)", "T1 sequence (whole entry)": "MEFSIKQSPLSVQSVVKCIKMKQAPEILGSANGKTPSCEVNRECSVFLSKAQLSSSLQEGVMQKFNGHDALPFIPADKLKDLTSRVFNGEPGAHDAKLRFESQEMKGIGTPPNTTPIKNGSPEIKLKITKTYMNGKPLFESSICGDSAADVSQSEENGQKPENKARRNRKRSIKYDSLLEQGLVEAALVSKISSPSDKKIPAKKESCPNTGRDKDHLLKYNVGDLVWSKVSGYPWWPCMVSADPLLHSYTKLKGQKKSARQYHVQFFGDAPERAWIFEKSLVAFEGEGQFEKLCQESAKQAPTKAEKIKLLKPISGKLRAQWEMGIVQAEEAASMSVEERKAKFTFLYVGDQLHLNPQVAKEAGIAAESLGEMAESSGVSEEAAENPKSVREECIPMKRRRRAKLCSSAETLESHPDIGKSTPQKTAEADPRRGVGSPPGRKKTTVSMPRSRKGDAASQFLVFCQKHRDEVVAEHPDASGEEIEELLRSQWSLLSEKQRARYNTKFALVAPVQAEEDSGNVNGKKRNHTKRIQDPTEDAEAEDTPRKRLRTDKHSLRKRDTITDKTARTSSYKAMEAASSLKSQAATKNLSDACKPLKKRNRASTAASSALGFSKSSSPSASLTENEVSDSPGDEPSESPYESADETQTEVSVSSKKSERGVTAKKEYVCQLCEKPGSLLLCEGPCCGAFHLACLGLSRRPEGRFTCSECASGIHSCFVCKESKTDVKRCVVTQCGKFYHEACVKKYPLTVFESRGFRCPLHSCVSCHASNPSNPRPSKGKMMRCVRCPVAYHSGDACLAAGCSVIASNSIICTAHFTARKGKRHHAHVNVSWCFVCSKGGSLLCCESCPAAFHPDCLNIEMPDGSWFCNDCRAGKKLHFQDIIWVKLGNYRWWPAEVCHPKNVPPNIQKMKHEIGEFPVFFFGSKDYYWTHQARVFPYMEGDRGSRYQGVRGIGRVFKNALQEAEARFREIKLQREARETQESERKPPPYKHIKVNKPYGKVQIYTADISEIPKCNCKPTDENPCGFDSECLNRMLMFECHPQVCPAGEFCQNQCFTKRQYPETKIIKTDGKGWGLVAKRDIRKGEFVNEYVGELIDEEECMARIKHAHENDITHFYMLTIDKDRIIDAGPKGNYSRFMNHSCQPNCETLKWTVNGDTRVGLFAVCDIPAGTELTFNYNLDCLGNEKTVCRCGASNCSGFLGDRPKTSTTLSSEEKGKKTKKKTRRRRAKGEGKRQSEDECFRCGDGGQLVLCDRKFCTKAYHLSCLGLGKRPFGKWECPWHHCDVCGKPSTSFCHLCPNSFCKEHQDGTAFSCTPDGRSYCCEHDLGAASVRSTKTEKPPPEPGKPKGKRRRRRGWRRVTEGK", "settings": "filed as antagonist, dose 400.0 µM"}, "[3]": {"target": "T2, Peregrin (Homo sapiens) (UniProt P55201)", "T2 sequence (whole entry)": "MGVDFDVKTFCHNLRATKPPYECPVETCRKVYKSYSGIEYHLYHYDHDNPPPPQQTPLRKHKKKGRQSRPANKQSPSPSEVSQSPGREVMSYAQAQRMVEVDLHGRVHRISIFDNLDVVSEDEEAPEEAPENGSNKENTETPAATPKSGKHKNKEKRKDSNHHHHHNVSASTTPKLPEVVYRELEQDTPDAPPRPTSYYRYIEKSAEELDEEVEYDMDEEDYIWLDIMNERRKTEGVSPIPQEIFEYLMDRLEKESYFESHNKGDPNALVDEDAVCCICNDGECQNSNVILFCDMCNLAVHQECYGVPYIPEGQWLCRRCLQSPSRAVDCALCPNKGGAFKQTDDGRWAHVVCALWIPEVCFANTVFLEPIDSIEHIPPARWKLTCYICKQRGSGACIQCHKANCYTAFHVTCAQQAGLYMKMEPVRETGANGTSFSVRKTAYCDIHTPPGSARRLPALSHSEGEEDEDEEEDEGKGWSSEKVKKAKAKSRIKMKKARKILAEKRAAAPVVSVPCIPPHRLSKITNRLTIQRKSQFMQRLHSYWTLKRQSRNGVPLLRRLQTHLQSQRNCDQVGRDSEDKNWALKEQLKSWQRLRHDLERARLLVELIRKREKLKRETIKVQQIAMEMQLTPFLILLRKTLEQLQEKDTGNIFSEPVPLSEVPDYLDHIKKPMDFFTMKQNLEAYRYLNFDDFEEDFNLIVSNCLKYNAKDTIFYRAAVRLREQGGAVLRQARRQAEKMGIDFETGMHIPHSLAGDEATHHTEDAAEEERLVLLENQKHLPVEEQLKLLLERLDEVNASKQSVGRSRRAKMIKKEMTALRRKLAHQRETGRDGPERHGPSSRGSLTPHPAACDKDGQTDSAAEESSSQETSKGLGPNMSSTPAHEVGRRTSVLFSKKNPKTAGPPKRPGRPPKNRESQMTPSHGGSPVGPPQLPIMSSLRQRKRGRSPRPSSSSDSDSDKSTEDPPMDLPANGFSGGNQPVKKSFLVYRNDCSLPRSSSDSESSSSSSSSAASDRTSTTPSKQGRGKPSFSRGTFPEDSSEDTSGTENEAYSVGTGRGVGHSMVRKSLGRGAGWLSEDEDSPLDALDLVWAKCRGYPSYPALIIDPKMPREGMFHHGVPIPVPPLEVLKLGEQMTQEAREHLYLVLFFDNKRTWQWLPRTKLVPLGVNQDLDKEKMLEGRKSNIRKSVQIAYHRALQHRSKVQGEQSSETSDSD", "assay": "Binding affinity to BRPF1 PWWP domain (unknown origin) assessed as aggregation temperature at 400 uM by heating at 25 to 85 degC by differential static light scattering method"}, "[4]": {"target": "T3, Histone-lysine N-methyltransferase NSD2 (Homo sapiens, UniProt O96028)", "T3 sequence (O96028 whole entry)": "T1 sequence (whole entry)", "assay": "Binding affinity to NSD2 PWWP1 domain (unknown origin) assessed as dissociation constant by isothermal titration calorimetric analysis", "outline": "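Reverse ITC: purified NSD2-PWWP1 (aa 211-350, human, E. coli-expressed, His-tag removed) dialyzed into 20 mM Tris pH 7.5, 100 mM NaCl. Protein at 1 mM titrated into cell holding 40 μM ligand, 1% DMSO in both. Twelve 4 μL injections at 25 °C. Kd from one-binding-site model fit.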"}},
  "note": "Activity calls are given as the source filed them. No cut-off for these calls is given here.",
  "data": [
    {"smiles": "N#Cc1ccc(C(C(N)=O)N2CCC2c2ccc(Cl)cc2)cc1", "note": "(centres undefined)", "values": [
      {"measurement": "Activity", "setting": "[1]", "result": "inactive"},
      {"measurement": "deltaT", "setting": "[2]", "result": 3.9, "unit": "°C"},
      {"measurement": "Activity", "setting": "[3]", "result": "inactive"},
      {"measurement": "Kd", "setting": "[4]", "result": 8.9, "unit": "µM"}
    ]}
  ]
}
